Our source for the EC50, Activity and Kb values is ChEMBL document CHEMBL1142934, “Molecular modeling of the human P2Y2 receptor and design of a selective agonist, 2'-amino-2'-deoxy-2-thiouridine 5'-triphosphate” (J Med Chem, 2007).

What all share (type): functional, cell-based
For one test, the target named is P2Y purinoceptor 2 (Homo sapiens, UniProt P41231). As to the kind of experiment: Agonist activity at human recombinant P2Y2 receptor expressed in 1321N1 cells assessed as stimulation of phospholipase C. The procedure, abridged: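 Human P2Y2, P2Y4 or P2Y6 receptors stably expressed in 1321N1 astrocytoma cells. PLC activation was measured across a concentration range of each nucleotide. Tritiated inositol phosphates formed from a radiolabeled myo-inositol precursor were quantified by a standard ion exchange method. Values are mean ± standard error, N = 3.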
P2Y purinoceptor 2, sequence (P41231 whole entry): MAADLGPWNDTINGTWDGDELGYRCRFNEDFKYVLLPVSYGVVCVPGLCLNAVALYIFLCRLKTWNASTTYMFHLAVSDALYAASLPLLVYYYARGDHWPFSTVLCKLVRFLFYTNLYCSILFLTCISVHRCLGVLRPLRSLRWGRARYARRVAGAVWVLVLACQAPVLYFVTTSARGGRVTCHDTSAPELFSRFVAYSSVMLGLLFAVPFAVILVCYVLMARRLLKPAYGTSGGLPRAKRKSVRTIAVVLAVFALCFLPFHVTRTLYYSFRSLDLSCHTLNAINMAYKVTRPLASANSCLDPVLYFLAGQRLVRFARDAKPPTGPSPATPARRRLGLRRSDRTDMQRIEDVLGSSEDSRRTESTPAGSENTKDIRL

For test [1], the target named is T1, P2Y purinoceptor 6 (Homo sapiens, UniProt Q15077). As to the kind of experiment: Agonist activity at human recombinant P2Y6 receptor expressed in 1321N1 cells assessed as stimulation of phospholipase C. The procedure, abridged: (§1)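 Human P2Y2, P2Y4 or P2Y6 receptors stably expressed in 1321N1 astrocytoma cells. PLC activation was measured across a concentration range of each nucleotide. Tritiated inositol phosphates formed from a radiolabeled myo-inositol precursor were quantified by a standard ion exchange method. EC50 was the concentration giving 50% of the maximal effect, fitted with a four-parameter logistic equation. Values are mean ± standard error, N = 3.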
T1 sequence (Q15077 whole entry): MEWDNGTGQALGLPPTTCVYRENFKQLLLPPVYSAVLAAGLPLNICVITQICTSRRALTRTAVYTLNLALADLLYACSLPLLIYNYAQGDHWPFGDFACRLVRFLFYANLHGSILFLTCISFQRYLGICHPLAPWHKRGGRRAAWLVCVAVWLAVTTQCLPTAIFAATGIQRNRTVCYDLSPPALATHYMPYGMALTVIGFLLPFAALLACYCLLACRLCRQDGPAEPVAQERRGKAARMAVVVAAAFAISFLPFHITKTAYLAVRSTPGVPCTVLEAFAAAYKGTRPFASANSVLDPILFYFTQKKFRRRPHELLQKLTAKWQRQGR

Test [2] has as its target T2, P2Y purinoceptor 4 (Homo sapiens, UniProt P51582). Briefly: Antagonistic activity at human recombinant P2Y4 receptor expressed in 1321N1 cells. Particulars: filed as antagonist.
Test [3] concerns the target T2, P2Y purinoceptor 4. Briefly: Agonist activity at human recombinant P2Y4 receptor expressed in 1321N1 cells assessed as stimulation of phospholipase C. An outline of the steps:
as §1

The target of test [4] is T1, P2Y purinoceptor 6. As to the kind of experiment: Agonist activity at human recombinant P2Y6 receptor expressed in 1321N1 cells assessed as intracellular calcium mobilization.

T2 sequence (P51582 whole entry): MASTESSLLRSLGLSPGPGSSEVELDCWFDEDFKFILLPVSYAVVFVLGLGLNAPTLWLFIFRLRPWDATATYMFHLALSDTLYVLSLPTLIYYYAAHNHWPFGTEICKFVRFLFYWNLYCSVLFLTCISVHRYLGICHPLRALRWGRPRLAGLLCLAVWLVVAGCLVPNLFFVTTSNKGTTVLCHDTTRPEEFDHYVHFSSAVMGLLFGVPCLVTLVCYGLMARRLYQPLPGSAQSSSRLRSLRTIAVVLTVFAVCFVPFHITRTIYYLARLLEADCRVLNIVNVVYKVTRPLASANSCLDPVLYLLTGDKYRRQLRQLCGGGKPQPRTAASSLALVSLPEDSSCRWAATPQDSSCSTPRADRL

Take `CC(=O)N[C@@H]1[C@H](O)[C@@H](COP(=O)(O)OP(=O)(O)OP(=O)(O)O)O[C@H]1n1ccc(=O)[nH]c1=S`: the EC50 (usually the midpoint of the concentration-response curve) on P2Y purinoceptor 2 is 6500 nM (agonist).

`[N-]=[N+]=Nc1cn([C@@H]2O[C@H](COP(=O)(O)OP(=O)(O)OP(=O)(O)O)[C@@H](O)[C@H]2O)c(=O)[nH]c1=O`: the EC50 was 1800 nM (agonist) on P2Y purinoceptor 2 and 467 nM (agonist) on P2Y purinoceptor 6 [1].

In the case of `Nc1ncnc2c1ncn2[C@@H]1O[C@H](COP(=O)(O)OP(=O)(O)OP(=O)(O)O)[C@@H](O)[C@H]1O`, at P2Y purinoceptor 4 [2], the Activity result is “Antagonist” and the Kb (commonly the equilibrium dissociation constant of an antagonist, usually derived from a functional assay) was 708 nM.

For the compound `O=c1ccn([C@@H]2O[C@H](COP(=O)(O)OP(=O)(O)OP(=O)(O)O)[C@@H](O)[C@H]2O)c(=S)[nH]1`, the figures for the 50% effective concentration (EC50) on P2Y purinoceptor 2, at P2Y purinoceptor 4 [3] and on P2Y purinoceptor 6 [1] were 35 nM (agonist), 350 nM (agonist) and 1500 nM (agonist), respectively.

Consider `O=c1[nH]c(=O)n([C@@H]2O[C@H](COP(=O)(O)OP(=O)(O)OP(=O)(O)O)[C@@H](O)[C@H]2O)cc1Br`, for which the concentration giving a half-maximal response (EC50) on P2Y purinoceptor 2 is reported as 750 nM (agonist).

Turning to `Nc1cn([C@@H]2O[C@H](COP(=O)(O)OP(=O)(O)OP(=O)(O)O)[C@@H](O)[C@H]2O)c(=O)[nH]c1=O`, the EC50 on P2Y purinoceptor 2 is 5600 nM (agonist); on P2Y purinoceptor 6 [1], 333 nM (agonist).

With `Nc1ccn([C@H]2C[C@H](O)[C@@H](COP(=O)(O)OP(=O)(O)OP(=O)(O)OP(=O)(O)OC[C@H]3O[C@@H](n4ccc(=O)[nH]c4=O)[C@H](O)[C@@H]3O)O2)c(=O)n1` [DENUFOSOL], the 50% effective concentration (EC50) on P2Y purinoceptor 2 was 270 nM (agonist).

Turning to `N[C@@H]1[C@H](O)[C@@H](COP(=O)(O)OP(=O)(O)OP(=O)(O)O)O[C@H]1n1ccc(=O)[nH]c1=S`, the EC50 was 8 nM (agonist) at P2Y purinoceptor 2, 2400 nM (agonist) at P2Y purinoceptor 4 [3] and above 10000 nM on P2Y purinoceptor 6 [1].

With `N[C@@H]1[C@H](O)[C@@H](COP(=O)(O)OP(=O)(O)OP(=O)(O)O)O[C@H]1n1ccc(=O)[nH]c1=O`, the half-maximal effective concentration (EC50) on P2Y purinoceptor 2 is 62 nM (agonist); on P2Y purinoceptor 4 [3], 1200 nM (agonist); at P2Y purinoceptor 6 [1], above 100000 nM.

For `O=c1ccn([C@@H]2O[C@H](COP(=O)(O)OP(=O)(O)OP(=O)(O)OP(=O)(O)OC[C@H]3OC(O)[C@H](O)[C@@H]3O)[C@@H](O)[C@H]2O)c(=O)[nH]1` (some centres not stated), at P2Y purinoceptor 2, the concentration giving a half-maximal response (EC50) is 1880 nM (agonist).

Turning to `O=c1[nH]c(=O)n([C@@H]2O[C@H](COP(=O)(O)OP(=O)(O)OP(=O)(O)O)[C@@H](O)[C@H]2O)cc1I`, on P2Y purinoceptor 2, the concentration for a half-maximal effect (EC50) was 830 nM (agonist).

With `O=c1ccn([C@H]2C[C@H](O)[C@@H](COP(=O)(O)OP(=O)(O)OP(=O)(O)O)O2)c(=O)[nH]1`, the concentration for a half-maximal effect (EC50) on P2Y purinoceptor 2 was 1080 nM (agonist).

On to `CO[C@@H]1[C@H](O)[C@@H](COP(=O)(O)OP(=O)(O)OP(=O)(O)O)O[C@H]1n1ccc(=O)[nH]c1=O`, for which, at P2Y purinoceptor 2, the 50% effective concentration (EC50) was 14300 nM (agonist).

For the compound `O=c1ccn([C@@H]2O[C@H](COP(=O)(O)OP(=O)(O)OP(=O)(O)S)[C@@H](O)[C@H]2O)c(=O)[nH]1` (some centres not stated), the 50% effective concentration (EC50) at P2Y purinoceptor 2 is given as 240 nM (agonist).

With `O=C(N[C@@H]1[C@H](O)[C@@H](COP(=O)(O)OP(=O)(O)OP(=O)(O)O)O[C@H]1n1ccc(=O)[nH]c1=S)C(F)(F)F`, the half-maximal effective concentration (EC50) at P2Y purinoceptor 2 was 470 nM (agonist); on P2Y purinoceptor 4 [3], 8300 nM (agonist).

In the case of `Cc1cn([C@@H]2O[C@H](COP(=O)(O)OP(=O)(O)OP(=O)(O)O)[C@@H](O)[C@H]2O)c(=O)[nH]c1=O` [THYMIDINE_TRIPHOSPHATE], the EC50 at P2Y purinoceptor 2 is 480 nM (agonist); on P2Y purinoceptor 4 [3], 3900 nM (agonist); at P2Y purinoceptor 6 [1], 140 nM (agonist).

Consider `O=c1ccn([C@@H]2O[C@H](COP(=O)(O)OP(=O)(O)OP(=O)(O)O)[C@@H](O)[C@H]2O)c(=O)[nH]1` [URIDINE TRIPHOSPHATE], for which the half-maximal effective concentration (EC50) at P2Y purinoceptor 2 is 49 nM (agonist); at P2Y purinoceptor 4 [3], 73 nM (agonist); at P2Y purinoceptor 6 [4], > 10000 nM (agonist).

Take `O=c1ccn([C@@H]2O[C@H](COP(=O)(O)OP(=O)(O)OP(=O)(O)OP(=O)(O)OC[C@H]3O[C@@H](n4ccc(=O)[nH]c4=O)[C@H](O)[C@@H]3O)[C@@H](O)[C@H]2O)c(=O)[nH]1` [DIQUAFOSOL]: at P2Y purinoceptor 6 [4], the EC50 is 20000 nM (agonist).
